Results: ChEMBL document CHEMBL1147771, “Synthesis and antibacterial activity of 9-substituted minocycline derivatives” (2006)
Converted amounts (≈) assume the structure as drawn.

Experiments:
Format in all cases: functional
Escherichia coli [1] = assay: Antibacterial activity against Minocycline sensitive Escherichia coli 88-2
How it was run: (§1)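 MICs determined by agar dilution.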

Staphylococcus aureus [2] = assay: Antibacterial activity against Staphylococcus aureus Smith; how it was run: as §1
Escherichia coli [3] = assay: Antibacterial activity against Minocylcine sensitive Escherichia coli 89-2; how it was run: as §1
Staphylococcus aureus [4] = assay: Antibacterial activity against Staphylococcus aureus UBMS 88-7 carrying the tetK-resistant determinant
How it was run: (§2)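 Antibacterial activity determined by agar dilution.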

Enterococcus faecalis = assay: Antibacterial activity against Enterococcus faecalis ATCC 29212; how it was run: as §1
Staphylococcus aureus [5] = assay: Antibacterial activity against Staphylococcus aureus UBMS 90-2 carrying tetM-resistant determinant; how it was run: as §2
Escherichia coli [6] = assay: Antibacterial activity against Escherichia coli UBMS 88-1 carrying tetB-resistant determinant; how it was run: as §2
Staphylococcus aureus [7] = assay: Antibacterial activity against Staphylococcus aureus UBMS 90-1 carrying tetM-resistant determinant; how it was run: as §2
Staphylococcus aureus [8] = assay: Antibacterial activity against Staphylococcus aureus UBMS 90-3; how it was run: as §1
Escherichia coli [9] = assay: Antibacterial activity against Escherichia coli UBMS 89-1 carrying tetM-resistant determinant; how it was run: as §2
Escherichia coli [10] = assay: Antibacterial activity against Minocycline sensitive Escherichia coli 90-5; how it was run: as §2
Escherichia coli [11] = assay: Antibacterial activity against Escherichia coli UBMS 90-4 carrying tetM-resistant determinant; how it was run: as §2

Compound | MIC (Escherichia coli [1]) [µg/mL] | MIC (Staphylococcus aureus [2]) [µg/mL] | MIC (Escherichia coli [3]) [µg/mL] | MIC (Staphylococcus aureus [4]) [µg/mL] | MIC (Enterococcus faecalis) [µg/mL] | MIC (Staphylococcus aureus [5]) [µg/mL] | MIC (Escherichia coli [6]) [µg/mL] | MIC (Staphylococcus aureus [7]) [µg/mL] | MIC (Staphylococcus aureus [8]) [µg/mL] | MIC (Escherichia coli [9]) [µg/mL] | MIC (Escherichia coli [10]) [µg/mL] | MIC (Escherichia coli [11]) [µg/mL]
Cc1ccccc1C(=O)Nc1cc(N(C)C)c2c(c1O)C(O)=C1C(=O)[C@]3(O)C(O)=C(C(N)=O)C(=O)[C@@H](N(C)C)C3CC1C2 (some centres undefined) | > 32 | 1 (≈ 1.69 µM) | > 32 | 4 (≈ 6.77 µM) | 2 (≈ 3.39 µM) | 2 (≈ 3.39 µM) | 2 (≈ 3.39 µM) | 8 (≈ 13.5 µM) | 1 (≈ 1.69 µM) | – | – | –
CN(C)c1cc(NC(=O)c2ccccc2)c(O)c2c1CC1CC3[C@H](N(C)C)C(=O)C(C(N)=O)=C(O)[C@@]3(O)C(=O)C1=C2O (some centres undefined) | > 32 | 1 (≈ 1.73 µM) | > 32 | 8 (≈ 13.9 µM) | 4 (≈ 6.94 µM) | 4 (≈ 6.94 µM) | > 32 | 4 (≈ 6.94 µM) | 1 (≈ 1.73 µM) | – | – | –
CN(C)c1cc(NC(=O)c2cccs2)c(O)c2c1CC1CC3[C@H](N(C)C)C(=O)C(C(N)=O)=C(O)[C@@]3(O)C(=O)C1=C2O (some centres undefined) | > 32 | 2 (≈ 3.43 µM) | > 32 | 32 (≈ 54.9 µM) | 8 (≈ 13.7 µM) | 4 (≈ 6.87 µM) | > 32 | 4 (≈ 6.87 µM) | 2 (≈ 3.43 µM) | > 32 | – | –
CN(C)c1ccc(C(=O)Nc2cc(N(C)C)c3c(c2O)C(O)=C2C(=O)[C@]4(O)C(O)=C(C(N)=O)C(=O)[C@@H](N(C)C)C4CC2C3)cc1 (some centres undefined) | > 32 | 4 (≈ 6.45 µM) | > 32 | 16 (≈ 25.8 µM) | 8 (≈ 12.9 µM) | 8 (≈ 12.9 µM) | > 32 | 16 (≈ 25.8 µM) | 8 (≈ 12.9 µM) | > 32 | – | –
CN(C)CCCC(=O)Nc1cc(N(C)C)c2c(c1O)C(=O)C1=C(O)[C@]3(O)C(O)=C(C(N)=O)C(=O)[C@@H](N(C)C)C3CC1C2 (some centres undefined) | – | 2 (≈ 3.41 µM) | – | 16 (≈ 27.3 µM) | 4 (≈ 6.83 µM) | 4 (≈ 6.83 µM) | > 32 | 8 (≈ 13.7 µM) | 2 (≈ 3.41 µM) | – | 16 (≈ 27.3 µM) | 16 (≈ 27.3 µM)
CN(C)c1cc(NC(=O)c2cccc(C(F)(F)F)c2)c(O)c2c1CC1CC3[C@H](N(C)C)C(=O)C(C(N)=O)=C(O)[C@@]3(O)C(=O)C1=C2O (some centres undefined) | > 32 | 1 (≈ 1.55 µM) | > 32 | 1 (≈ 1.55 µM) | 1 (≈ 1.55 µM) | 1 (≈ 1.55 µM) | > 32 | 1 (≈ 1.55 µM) | 0.5 (≈ 0.776 µM) | > 32 | – | –
CN(C)c1cc(NS(C)(=O)=O)c(O)c2c1CC1CC3[C@H](N(C)C)C(=O)C(C(N)=O)=C(O)[C@@]3(O)C(=O)C1=C2O (some centres undefined) | 2 (≈ 3.63 µM) | 0.12 (≈ 0.218 µM) | 2 (≈ 3.63 µM) | 8 (≈ 14.5 µM) | 0.06 (≈ 0.109 µM) | 0.06 (≈ 0.109 µM) | 8 (≈ 14.5 µM) | 0.25 (≈ 0.454 µM) | 0.12 (≈ 0.218 µM) | – | – | –
CN(C)c1cc(NS(=O)(=O)c2ccccc2)c(O)c2c1CC1CC3[C@H](N(C)C)C(=O)C(C(N)=O)=C(O)[C@@]3(O)C(=O)C1=C2O (some centres undefined) | 8 (≈ 13.1 µM) | 4 (≈ 6.53 µM) | 16 (≈ 26.1 µM) | 4 (≈ 6.53 µM) | 0.06 (≈ 0.0979 µM) | 0.06 (≈ 0.0979 µM) | 16 (≈ 26.1 µM) | 4 (≈ 6.53 µM) | 4 (≈ 6.53 µM) | – | – | –
CN(C)c1cc(NC(=O)CO)c(O)c2c1CC1CC3[C@H](N(C)C)C(=O)C(C(N)=O)=C(O)[C@@]3(O)C(=O)C1=C2O (some centres undefined) | – | 0.5 (≈ 0.942 µM) | – | > 32 | 32 (≈ 60.3 µM) | 2 (≈ 3.77 µM) | > 32 | 4 (≈ 7.54 µM) | 1 (≈ 1.88 µM) | – | > 32 | > 32
CN(C)CC(=O)Nc1cc(N(C)C)c2c(c1O)C(=O)C1=C(O)[C@]3(O)C(O)=C(C(N)=O)C(=O)[C@@H](N(C)C)C3CC1C2 (some centres undefined) | – | 0.06 (≈ 0.108 µM) | – | 0.5 (≈ 0.897 µM) | 0.06 (≈ 0.108 µM) | – | 0.25 (≈ 0.448 µM) | 0.12 (≈ 0.215 µM) | 0.06 (≈ 0.108 µM) | – | 0.12 (≈ 0.215 µM) | 0.25 (≈ 0.448 µM)
CN(C)c1cc(NC(=O)CNC2CCCC2)c(O)c2c1CC1CC3[C@H](N(C)C)C(=O)C(C(N)=O)=C(O)[C@@]3(O)C(=O)C1=C2O (some centres undefined) | – | 0.25 (≈ 0.418 µM) | – | 2 (≈ 3.35 µM) | 0.12 (≈ 0.201 µM) | – | 0.25 (≈ 0.418 µM) | 0.25 (≈ 0.418 µM) | 0.12 (≈ 0.201 µM) | – | 0.25 (≈ 0.418 µM) | 0.25 (≈ 0.418 µM)
CN(C)c1cc(NS(=O)(=O)c2cccs2)c(O)c2c1CC1CC3[C@H](N(C)C)C(=O)C(C(N)=O)=C(O)[C@@]3(O)C(=O)C1=C2O (some centres undefined) | 8 (≈ 12.9 µM) | 0.03 (≈ 0.0485 µM) | 16 (≈ 25.9 µM) | 2 (≈ 3.23 µM) | 0.25 (≈ 0.404 µM) | 0.25 (≈ 0.404 µM) | 32 (≈ 51.7 µM) | 1 (≈ 1.62 µM) | 0.25 (≈ 0.404 µM) | – | – | –
CC(=O)Nc1nc(C)c(S(=O)(=O)Nc2cc(N(C)C)c3c(c2O)C(O)=C2C(=O)[C@]4(O)C(O)=C(C(N)=O)C(=O)[C@@H](N(C)C)C4CC2C3)s1 (some centres undefined) | > 32 | 2 (≈ 2.9 µM) | > 32 | 32 (≈ 46.3 µM) | 1 (≈ 1.45 µM) | 4 (≈ 5.79 µM) | > 32 | 32 (≈ 46.3 µM) | 2 (≈ 2.9 µM) | 32 (≈ 46.3 µM) | – | –
CN(C)c1cc(NC(=O)c2ccccc2F)c(O)c2c1CC1CC3[C@H](N(C)C)C(=O)C(C(N)=O)=C(O)[C@@]3(O)C(=O)C1=C2O (some centres undefined) | > 32 | 1 (≈ 1.68 µM) | > 32 | 8 (≈ 13.5 µM) | 4 (≈ 6.73 µM) | 2 (≈ 3.36 µM) | > 32 | 4 (≈ 6.73 µM) | 1 (≈ 1.68 µM) | – | – | –
CN(C)c1cc(NS(=O)(=O)c2ccc(Cl)cc2)c(O)c2c1CC1CC3[C@H](N(C)C)C(=O)C(C(N)=O)=C(O)[C@@]3(O)C(=O)C1=C2O (some centres undefined) | > 32 | 0.12 (≈ 0.185 µM) | > 32 | 1 (≈ 1.55 µM) | 0.06 (≈ 0.0927 µM) | 0.12 (≈ 0.185 µM) | > 32 | 0.25 (≈ 0.386 µM) | 0.12 (≈ 0.185 µM) | – | – | –
CN(C)c1cc(NC(=O)CCC2CCCC2)c(O)c2c1CC1CC3[C@H](N(C)C)C(=O)C(C(N)=O)=C(O)[C@@]3(O)C(=O)C1=C2O (some centres undefined) | – | 4 (≈ 6.7 µM) | – | 8 (≈ 13.4 µM) | 8 (≈ 13.4 µM) | 8 (≈ 13.4 µM) | > 128 | 8 (≈ 13.4 µM) | 4 (≈ 6.7 µM) | – | > 128 | > 128
CN(C)c1ccc(O)c2c1C[C@H]1C[C@H]3[C@H](N(C)C)C(O)=C(C(N)=O)C(=O)[C@@]3(O)C(O)=C1C2=O [MINOCYCLINE] | 0.25 (≈ 0.546 µM) | 0.06 (≈ 0.131 µM) | 2 (≈ 4.37 µM) | 0.25 (≈ 0.546 µM) | 2 (≈ 4.37 µM) | 2 (≈ 4.37 µM) | 16 (≈ 35 µM) | 8 (≈ 17.5 µM) | 0.03 (≈ 0.0656 µM) | > 32 | – | –
CN(C)c1cc(NC(=O)CNC(C)(C)C)c(O)c2c1C[C@H]1C[C@H]3[C@H](N(C)C)C(O)=C(C(N)=O)C(=O)[C@@]3(O)C(O)=C1C2=O [TIGECYCLINE] | – | 0.25 (≈ 0.427 µM) | – | 0.5 (≈ 0.854 µM) | 0.12 (≈ 0.205 µM) | – | 0.5 (≈ 0.854 µM) | 0.12 (≈ 0.205 µM) | 0.25 (≈ 0.427 µM) | – | 0.25 (≈ 0.427 µM) | 0.12 (≈ 0.205 µM)
